# Source: ChEMBL document CHEMBL1140992, “High throughput screening of potentially selective MMP-13 exosite inhibitors utilizing a triple-helical FRET substrate” (Bioorg Med Chem, 2009)
# Tests used:
# [1] = target: Matrix metalloproteinase-9 (Homo sapiens) (UniProt P14780); experiment: Inhibition recombinant MMP9 at 100 uM; parameters: scale not given: the % may be the effect or the level left
# How it was run: (§1)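 Pro-enzyme (MMP-8 expressed in CHO-K1 cells; MMP-9 recombinant) was activated with 1 mM APMA for 1 h at 37 °C. Active enzyme concentration was determined by titration with recombinant N-TIMP-1, using Knight fSSP or NFF-3 substrate.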
# [2] = target: Neutrophil collagenase (Homo sapiens) (UniProt P22894); experiment: Inhibition recombinant MMP8 expressed in CHO-K1 cells at 100 uM; assay type: cell-based; parameters: scale not given: the % may be the effect or the level left; how it was run: as §1
# [3] = target: Macrophage metalloelastase (Homo sapiens) (UniProt P39900); experiment: Inhibition recombinant MMP12 at 100 uM; parameters: scale not given: the % may be the effect or the level left
# How it was run: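 Recombinant MMP-12 was expressed directly in active form, with no zymogen activation step. Active concentration was determined by recombinant N-TIMP-1 titration, with Knight fSSP or NFF-3 as substrate.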
# [4] = target: T1, Interstitial collagenase (Homo sapiens) (UniProt P03956); experiment: Inhibition recombinant MMP1 at 100 uM; parameters: scale not given: the % may be the effect or the level left
# T1 sequence (whole entry): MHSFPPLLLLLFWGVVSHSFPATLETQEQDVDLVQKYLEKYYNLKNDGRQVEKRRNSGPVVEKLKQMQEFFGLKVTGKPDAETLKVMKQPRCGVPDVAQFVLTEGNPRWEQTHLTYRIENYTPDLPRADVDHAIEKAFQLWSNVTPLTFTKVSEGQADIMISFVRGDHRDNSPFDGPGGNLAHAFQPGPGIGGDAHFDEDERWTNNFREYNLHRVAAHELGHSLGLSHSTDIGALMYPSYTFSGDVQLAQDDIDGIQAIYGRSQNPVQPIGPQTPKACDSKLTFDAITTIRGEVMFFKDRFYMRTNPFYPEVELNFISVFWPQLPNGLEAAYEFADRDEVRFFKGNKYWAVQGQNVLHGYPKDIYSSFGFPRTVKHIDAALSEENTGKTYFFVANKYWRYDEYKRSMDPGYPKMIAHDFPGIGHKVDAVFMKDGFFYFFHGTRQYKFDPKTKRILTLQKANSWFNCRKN
# How it was run: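 Enzyme source: proMMP-1 expressed in E. coli and refolded from inclusion bodies. Activated with 1 mM APMA plus 0.1 equiv MMP-3(Δ248-460) for 6 h at 37 °C. The MMP-3 fragment was then removed by size-exclusion chromatography. Active enzyme was quantified by titration with recombinant N-TIMP-1, using Knight fSSP or NFF-3 as substrate.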
# [5] = target: Stromelysin-1 (Homo sapiens) (UniProt P08254); experiment: Inhibition recombinant MMP3 at 100 uM; parameters: scale not given: the % may be the effect or the level left
# How it was run: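 ProMMP-3 was expressed in E. coli and folded from inclusion bodies. It was activated with 5 μg/mL chymotrypsin at 37 °C for 2 h, and chymotrypsin was then inactivated with 2 mM diisopropylfluorophosphate. Active concentration was set by N-TIMP-1 titration, with Knight fSSP or NFF-3 as substrate.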
# [6] = target: 72 kDa type IV collagenase (Homo sapiens) (UniProt P08253); experiment: Inhibition recombinant MMP2 at 100 uM; parameters: scale not given: the % may be the effect or the level left
# Collagenase 3 [7] = target: T2, Collagenase 3 (Homo sapiens, UniProt P45452); experiment: Inhibition of human recombinant MMP13 expressed in Escherichia coli
# Collagenase 3 [8] = target: T2, Collagenase 3; experiment: Activity of human recombinant MMP13; parameters: concentration or dose not given beside the values
# How it was run: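 Recombinant full-length human proMMP-13, activated with 1 mM APMA for 2 h at 37 °C and active-site titrated with N-TIMP-1. Run in 1536-well format in Tris·HCl pH 7.5, 100 mM NaCl, 10 mM CaCl2, 0.05% Brij-35, 0.3% DMSO. Triple-helical FRET substrate fTHP-15 (Mca/Dnp). Stopped with EDTA after 4 h at 25 °C; fluorescence read at ex 325/em 450 nm. Dose-response in triplicate, 10-point 1:3 dilutions from 40 μM; IC50 from four-parameter sigmoidal fit.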
# Macrophage metalloelastase (Homo sapiens), sequence (P39900 106-470 limits assumed): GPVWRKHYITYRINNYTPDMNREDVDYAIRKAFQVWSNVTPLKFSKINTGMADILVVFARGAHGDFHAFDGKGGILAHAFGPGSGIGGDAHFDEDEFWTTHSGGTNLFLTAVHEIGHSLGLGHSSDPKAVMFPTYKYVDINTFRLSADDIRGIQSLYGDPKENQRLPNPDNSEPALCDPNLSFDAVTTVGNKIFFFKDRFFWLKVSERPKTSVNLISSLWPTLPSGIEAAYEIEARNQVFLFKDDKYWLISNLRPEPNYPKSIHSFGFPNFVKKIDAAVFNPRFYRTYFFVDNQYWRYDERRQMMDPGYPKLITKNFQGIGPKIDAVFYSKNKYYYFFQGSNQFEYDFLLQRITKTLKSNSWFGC
# Neutrophil collagenase (Homo sapiens), sequence (P22894 101-467 limits assumed): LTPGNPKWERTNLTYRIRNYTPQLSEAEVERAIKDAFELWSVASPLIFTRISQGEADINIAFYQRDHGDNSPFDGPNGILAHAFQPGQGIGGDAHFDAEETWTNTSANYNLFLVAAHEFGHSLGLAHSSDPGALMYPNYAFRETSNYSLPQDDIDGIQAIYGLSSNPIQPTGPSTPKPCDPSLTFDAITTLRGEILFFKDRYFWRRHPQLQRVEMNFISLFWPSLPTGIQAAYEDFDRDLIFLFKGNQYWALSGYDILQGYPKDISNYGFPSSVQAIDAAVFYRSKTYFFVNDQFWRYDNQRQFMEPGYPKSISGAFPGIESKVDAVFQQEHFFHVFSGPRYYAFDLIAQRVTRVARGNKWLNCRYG
# 72 kDa type IV collagenase (Homo sapiens), sequence (P08253 110-660 limits assumed): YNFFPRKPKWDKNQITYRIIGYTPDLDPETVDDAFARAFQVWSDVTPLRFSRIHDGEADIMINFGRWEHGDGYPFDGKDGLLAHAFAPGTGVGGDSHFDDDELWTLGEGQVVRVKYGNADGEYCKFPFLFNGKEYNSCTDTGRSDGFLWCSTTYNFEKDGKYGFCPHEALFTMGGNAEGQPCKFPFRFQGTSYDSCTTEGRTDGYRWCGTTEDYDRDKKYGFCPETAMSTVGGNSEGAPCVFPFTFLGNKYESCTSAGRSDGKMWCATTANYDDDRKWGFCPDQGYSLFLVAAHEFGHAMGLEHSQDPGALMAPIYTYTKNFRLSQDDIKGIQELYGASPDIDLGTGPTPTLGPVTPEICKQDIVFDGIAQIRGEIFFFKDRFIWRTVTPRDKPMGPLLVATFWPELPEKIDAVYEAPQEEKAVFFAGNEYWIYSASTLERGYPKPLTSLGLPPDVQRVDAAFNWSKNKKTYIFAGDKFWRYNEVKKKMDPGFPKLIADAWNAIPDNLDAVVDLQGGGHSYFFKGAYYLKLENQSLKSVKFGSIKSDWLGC
# Stromelysin-1 (Homo sapiens), sequence (P08254 100-477 limits assumed): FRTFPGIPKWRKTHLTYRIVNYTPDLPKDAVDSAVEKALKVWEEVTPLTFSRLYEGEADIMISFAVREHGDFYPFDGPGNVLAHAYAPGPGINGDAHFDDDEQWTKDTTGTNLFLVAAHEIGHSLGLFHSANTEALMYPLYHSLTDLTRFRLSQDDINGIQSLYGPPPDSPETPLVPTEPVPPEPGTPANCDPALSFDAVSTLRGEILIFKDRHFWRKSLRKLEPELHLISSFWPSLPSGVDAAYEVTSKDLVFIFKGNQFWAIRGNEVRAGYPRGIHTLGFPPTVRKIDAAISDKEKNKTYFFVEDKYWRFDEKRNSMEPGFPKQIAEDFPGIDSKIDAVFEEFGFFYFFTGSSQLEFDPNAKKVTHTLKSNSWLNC
# Matrix metalloproteinase-9 (Homo sapiens), sequence (P14780 whole entry): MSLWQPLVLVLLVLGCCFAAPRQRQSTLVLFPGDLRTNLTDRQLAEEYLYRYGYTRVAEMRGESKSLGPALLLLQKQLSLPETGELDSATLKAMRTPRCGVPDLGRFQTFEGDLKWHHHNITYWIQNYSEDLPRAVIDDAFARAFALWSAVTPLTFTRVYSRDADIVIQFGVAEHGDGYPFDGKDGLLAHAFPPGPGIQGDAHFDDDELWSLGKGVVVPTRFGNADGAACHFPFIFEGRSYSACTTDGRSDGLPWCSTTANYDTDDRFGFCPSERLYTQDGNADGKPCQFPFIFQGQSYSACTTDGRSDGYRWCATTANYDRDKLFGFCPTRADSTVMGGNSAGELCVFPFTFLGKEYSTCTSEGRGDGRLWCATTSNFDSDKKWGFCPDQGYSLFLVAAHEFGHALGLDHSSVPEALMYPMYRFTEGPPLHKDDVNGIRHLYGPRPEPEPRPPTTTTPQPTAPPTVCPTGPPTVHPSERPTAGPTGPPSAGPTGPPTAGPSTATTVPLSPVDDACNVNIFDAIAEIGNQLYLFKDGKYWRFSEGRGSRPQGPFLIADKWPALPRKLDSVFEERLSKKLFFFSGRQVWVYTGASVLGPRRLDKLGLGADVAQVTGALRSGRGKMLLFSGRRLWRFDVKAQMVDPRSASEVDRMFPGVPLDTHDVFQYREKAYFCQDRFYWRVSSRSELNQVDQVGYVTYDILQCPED
Structure (SMILES),Activity [1],Activity [2],Activity [3],Activity [4],Activity [5],Activity [6],IC50 (Collagenase 3 [7]),Activity (Collagenase 3 [8])
Cc1nn(-c2ccccc2)c2sc(-c3nnc(S)o3)cc12,100%,32%,75%,68%,75%,100%,0.9 µM,45%
COc1cc(-n2nc(C)c3c2OC(N)=C(C#N)C3c2ccccc2)c(Cl)c(Br)c1O (stereo unspecified),–,–,–,–,–,–,> 40 µM,–
CCOC(=O)C1CCCN(c2nc3ccccc3nc2C(C#N)C(=O)OCC)C1 (stereo unspecified),–,–,–,–,–,–,13.3 µM,–
O=C1NC(=O)C(CCc2ccncc2)(c2ccccc2)C(=O)N1,3%,8%,1%,27%,87%,17%,–,14%
O=C1NC(=O)C(CCc2ccncc2)(C2CCCCC2)C(=O)N1,27%,50%,21%,47%,96%,49%,–,35%
O=C(O)CCC(NS(=O)(=O)c1ccc(-c2ccccc2)cc1)C(=O)O (stereo unspecified),14%,2%,2%,25%,63%,7%,2.1 µM,4%
COc1ccc(C2C(C(C)=O)=C(C)N=c3s/c(=C\c4cc(C)n(C)c4C)c(=O)n32)c(OC)c1 (stereo unspecified),–,–,–,–,–,–,> 40 µM,–
COc1cc(OC)cc(-c2nnc(Nc3nc4c(F)cccc4s3)o2)c1,75%,36%,64%,96%,95%,73%,–,35%
Oc1nc(SCc2ccc(Cl)cc2)nc2c1CCC2,–,–,–,–,–,–,10.3 µM,–
COC(=O)c1ccc(CSc2nc(O)c3c(-c4cccs4)csc3n2)o1,100%,94%,92%,93%,92%,100%,–,42%
COc1ccc(CSc2nc(C)cc(O)n2)cc1,66%,80%,72%,98%,97%,47%,–,25%
CCCCCCOc1ccc(C(CC(=O)O)C(N)=O)cc1 (stereo unspecified),0%,10%,0%,91%,43%,0%,–,15%
O=C(CSCc1nc(O)n[nH]1)NCCOc1cccc(Oc2ccccc2)c1,27%,34%,33%,85%,96%,19%,–,35%
CCOC(=O)/C(C#N)=C1/C=Nc2ccccc2N1,99%,80%,100%,94%,96%,100%,3.4 µM,62%
CCN1C(=O)/C(=C2/Sc3ccccc3N2CCCS(=O)(=O)O)SC1=S,14%,100%,94%,88%,90%,80%,–,4%
C=CCN1C(=O)/C(=C2/Sc3ccccc3N2CCCS(=O)(=O)O)SC1=S,100%,100%,100%,96%,100%,100%,–,36%
